The results in this text go back to ChEMBL document CHEMBL1765010, “Reversible competitive α-ketoheterocycle inhibitors of fatty acid amide hydrolase containing additional conformational constraints in the acyl side chain: orally active, long-acting analgesics” (J Med Chem, 2011).

pKi: −log10 of the molar value. Active and inactive are the calls of the source. The calls are words filed in the database; no cut-off is given here.

In data set [1] the test system is Mus musculus. The experiment in a line: Inhibition of FAAH in C57Bl/6J mouse brain assessed as increase of anandamide level at 50 mg/kg, po after 1 hr relative to control. The format is functional. A digest of the protocol: (§1)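 Male C57Bl/6J mice (<6 months, 20–28 g) given compound orally as a PEG300 solution at 10, 25 or 50 mg/kg, with 3 mice per group in the 50 mg/kg p.o. comparison; brains collected 1 h post-dose. Lipids extracted in CHCl3:MeOH:Tris pH 8.0 with deuterated internal standards, then measured by C18 LC-ESI-MS/MS relative to vehicle-treated mice.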

Data set [2] relates to Mus musculus. The experiment in a line: Inhibition of FAAH in po dosed C57Bl/6J mouse brain assessed as increase of anandamide level after 1 hr relative to control. The data set is classed as functional, organism-based. In outline:
(§2)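 Male C57Bl/6J mice (<6 months, 20–28 g) given a single oral dose as a PEG300 solution. Brains were homogenized in CHCl3:MeOH:Tris pH 8.0 containing deuterated internal standards. The organic extract was analysed by reverse-phase C18 LC–ESI triple-quadrupole MS for anandamide, PEA, OEA and 2-AG. Dose series (10, 25, 50 mg/kg) was sampled at 1 h; the 50 mg/kg time course ran to 9 h. Three mice per group in the i.p./p.o. comparison.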

Data set [3] relates to Mus musculus. Briefly: Inhibition of FAAH in C57Bl/6J mouse brain assessed as increase of N-palmitoyl ethanolamine level at 10 to 50 mg/kg, po after 1 hr relative to control. The format is functional. As to conditions: dose mg/kg 10-50. A digest of the protocol:
as §1

The test system of data set [4] is Mus musculus. The experiment in a line: Inhibition of FAAH in C57Bl/6J mouse brain assessed as increase of 2-arachidonoylglycerol level at 50 mg/kg, po. Also noted: dose 50 mg/kg. Conditions: TDE = time-dependent effect. The data set is classed as functional, organism-based. In outline:
as §2

The subject of data set [5] is Mus musculus. The experiment in a line: Inhibition of FAAH in C57Bl/6J mouse brain assessed as increase of 2-arachidonoylglycerol level at 30 mg/kg, ip after 1 hr relative to control. The data set is classed as functional. Conditions: route intraperitoneal. A digest of the protocol:
(§3)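 Male C57Bl/6J mice (<6 months, 20–28 g) dosed i.p. at 30 mg/kg in 18:1:1 saline:ethanol:emulphor emulsion; brains taken 1 h later. One mouse in the initial screen, 3 per group in the follow-up. Brain homogenized in CHCl3:MeOH:Tris pH 8.0 with deuterated lipid standards; organic extract quantified by reverse-phase C18 LC-ESI-MS/MS against vehicle controls.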

For data set [6], the system named is Mus musculus. Briefly: Inhibition of FAAH in C57Bl/6J mouse brain assessed as increase of anandamide level at 25 to 50 mg/kg, po after 1 hr relative to control. The data set is classed as functional. As to conditions: dose mg/kg 25-50. In outline:
as §1

Data set [7] deals with Mus musculus. The experiment in a line: Inhibition of FAAH in C57Bl/6J mouse brain assessed as increase of anandamide level at 10 mg/kg, po. The data set is classed as functional. Further details: scale not given: the % may be the effect or the level left. A digest of the protocol: as §1
Data set [8] deals with Mus musculus. Briefly: Analgesic activity in C57BL/6 mouse chronic constriction injury model assessed as reversal of paws ipsilateral to CCI surgery at 50 mg/kg, po measured up to 9 hrs. The data set is classed as functional, organism-based. Also noted: dose 50 mg/kg. A digest of the protocol:
(§4)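 Male C57BL/6 mice with sciatic nerve chronic constriction injury (two silk ligatures, isoflurane anesthesia), tested from 10 days post-surgery after 2 days of apparatus habituation. Single oral dose in PEG300 or vehicle. Blinded observer tested ipsilateral and contralateral paws at 1, 3, 6 and 9 h: von Frey up-down method (0.16–6.0 g filaments, 5 stimuli each) and acetone-induced cold response. n = 9–10; mean ± SEM.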

Data set [9] has as its system Mus musculus. The experiment in a line: Inhibition of FAAH in C57Bl/6J mouse brain assessed as increase of anandamide level at 10 to 50 mg/kg, po after 1.5 to 3 hrs. The format is functional, organism-based.
Data set [10] deals with Mus musculus. Briefly: Analgesic activity in C57BL/6 mouse chronic constriction injury model assessed as reversal of von Frey filament-induced mechanical allodynia at 50 mg/kg, po measured up to 6 hrs. The data set is classed as functional, organism-based. Also noted: dose 50 mg/kg. A digest of the protocol: as §4
The subject of data set [11] is Mus musculus. The experiment in a line: Inhibition of FAAH in po dosed C57Bl/6J mouse brain assessed as increase of N-palmitoyl ethanolamine level after 1 hr relative to control. The data set is classed as functional, organism-based. As to conditions: in the assay text read “anandamide” for “N-palmitoyl ethanolamine”. A digest of the protocol: as §2
In data set [12] the test system is Mus musculus. Briefly: Inhibition of FAAH in C57Bl/6J mouse liver assessed as increase of 2-arachidonoylglycerol level at 30 mg/kg, ip after 1 hr relative to control. The format is functional. As to conditions: route intraperitoneal.
In data set [13] the test system is Mus musculus. Briefly: Inhibition of FAAH in C57Bl/6J mouse brain assessed as increase of N-palmitoyl ethanolamine level at 50 mg/kg, po. The data set is classed as functional, organism-based. Also noted: dose 50 mg/kg. Conditions: TDE = time-dependent effect. A digest of the protocol: as §2
The subject of data set [14] is Mus musculus. The experiment in a line: Inhibition of FAAH in C57Bl/6J mouse liver assessed as increase of N-palmitoyl ethanolamine level at 30 mg/kg, ip after 1 hr relative to control. The format is functional. Conditions: route intraperitoneal.
For data set [15], the system named is Mus musculus. The experiment in a line: Inhibition of FAAH in C57Bl/6J mouse liver assessed as increase of anandamide level at 30 mg/kg, ip after 1 hr relative to control. The data set is classed as functional. As to conditions: route intraperitoneal.
The subject of data set [16] is Mus musculus. Briefly: Inhibition of FAAH in C57Bl/6J mouse brain assessed as increase of N-palmitoyl ethanolamine level at 30 mg/kg, ip after 1 hr relative to control. The data set is classed as functional. As to conditions: route intraperitoneal. In outline: as §3
The test system of data set [17] is Mus musculus. Briefly: Inhibition of FAAH in po dosed C57Bl/6J mouse brain assessed as increase of 2-arachidonoylglycerol level after 1 hr relative to control. The format is functional, organism-based. In outline:
as §2

The subject of data set [18] is Mus musculus. The experiment in a line: Analgesic activity in C57BL/6 mouse chronic constriction injury model assessed as reversal of acetone-induced cold allodynia at 50 mg/kg, po measured up to 9 hrs. The format is functional, organism-based. Further details: dose 50 mg/kg. In outline: as §4
For data set [19], the system named is Mus musculus. The experiment in a line: Inhibition of FAAH in C57Bl/6J mouse brain assessed as increase of anandamide level at 50 mg/kg, po. The format is functional, organism-based. Also noted: dose 50 mg/kg. Conditions: TDE = time-dependent effect. A digest of the protocol:
as §2

The test system of data set [20] is Mus musculus. The experiment in a line: Inhibition of FAAH in C57Bl/6J mouse brain assessed as increase of 2-arachidonoylglycerol level at 50 mg/kg, po after 1 hr relative to control. The format is functional. In outline: as §1
Data set [21] addresses T1, Fatty-acid amide hydrolase 1 (Rattus norvegicus, UniProt P97612).
T1 sequence (P97612 whole entry): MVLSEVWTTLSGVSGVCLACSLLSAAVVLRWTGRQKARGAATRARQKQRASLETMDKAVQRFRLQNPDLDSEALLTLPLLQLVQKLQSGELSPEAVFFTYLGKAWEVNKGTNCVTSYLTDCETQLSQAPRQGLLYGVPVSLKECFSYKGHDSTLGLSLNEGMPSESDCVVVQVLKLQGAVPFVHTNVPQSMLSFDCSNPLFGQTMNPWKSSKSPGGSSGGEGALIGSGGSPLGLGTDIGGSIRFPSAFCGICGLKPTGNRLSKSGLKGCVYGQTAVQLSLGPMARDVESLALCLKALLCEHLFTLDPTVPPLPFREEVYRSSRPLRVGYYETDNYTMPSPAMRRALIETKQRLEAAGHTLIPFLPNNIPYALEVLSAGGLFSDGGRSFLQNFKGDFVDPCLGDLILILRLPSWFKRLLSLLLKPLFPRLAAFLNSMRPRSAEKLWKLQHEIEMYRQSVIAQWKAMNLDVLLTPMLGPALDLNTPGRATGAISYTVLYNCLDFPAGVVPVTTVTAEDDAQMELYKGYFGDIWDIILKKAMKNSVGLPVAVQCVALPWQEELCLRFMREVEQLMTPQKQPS
The experiment in a line: Inhibition of rat recombinant FAAH expressed in Escherichia coli assessed as [14C]-labeled oleamide to oleic acid conversion.

In data set [22] the test system is Mus musculus. The experiment in a line: Toxicity in C57BL/6 mouse assessed as catalepsy at 50 mg/kg, po. Conditions: in vivo. Further details: dose 50 mg/kg, route oral. The format is organism-based.

`O=C(c1ncc(-c2ccccn2)o1)[C@H]1CCc2cc(Oc3ccccc3)ccc2C1`: the fold change (FC) in the data set on Mus musculus [1] amounted to 13; with Mus musculus [3], 5.5; with Mus musculus [5] it was 0.9; in the data set with Mus musculus [6], 12; in the data set on Mus musculus [12], 0.8; with Mus musculus [14] it was 3.6. Besides, the “fold change (FC)” value came out at 6 with Mus musculus [15], 7.2 in the data set on Mus musculus [16] and 1.4 with Mus musculus [20]. Also, the Activity entry in the data set on Mus musculus [2] is “Dose-dependent effect”; in the data set with Mus musculus [4], “tde”; in the data set on Mus musculus [7], over 90%; in the data set on Mus musculus [11], “Dose-dependent effect”; in the data set with Mus musculus [13], “tde”; in the data set on Mus musculus [17], “Dose-dependent effect”. The Activity entry in the data set with Mus musculus [19] was “tde”; with Mus musculus [22], “Non-toxic”. Besides, the outcome in the data set with Mus musculus [8], in the data set on Mus musculus [9], in the data set with Mus musculus [10] and with Mus musculus [18] was Active. Besides, the pKi in data set [21] is 8.36.
